Activity calls are given as the source filed them. No cut-off for these calls is given here.
Key:
dengue virus type 2 [1] = test: Antiviral activity against Dengue virus 2 NGC infected in human A549 cells by CFI assay; format: functional, organism-based
Outline: (§1)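 CFI assay: A549 cells seeded 2 × 10^4/well, infected next day (MOI 0.3 for DENV-2) with compound-virus mixture for 1 h, then refed with compound-containing medium. On day 2 cells were methanol-fixed at 4°C and intracellular E protein detected by ELISA (4G2 primary, HRP anti-mouse secondary). EC50 is the average of two independent experiments.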

dengue virus type 1 = test: Antiviral activity against Dengue virus 1 MY10245 infected in human A549 cells by CFI assay; format: functional, organism-based; outline: as §1
dengue virus type 2 [2] = test: Antiviral activity against Dengue virus 2 MY10340 infected in human A549 cells by CFI assay; format: functional, organism-based; outline: as §1
dengue virus type 3 = test: Antiviral activity against Dengue virus 3 MY22366 infected in human A549 cells by CFI assay; format: functional, organism-based; outline: as §1
dengue virus type 4 = test: Antiviral activity against Dengue virus 4 MY22713 infected in human A549 cells by CFI assay; format: functional, organism-based; outline: as §1
dengue virus type 2 [3] = test: Antiviral activity against Dengue virus 2 NGC infected in human PBMC cells by plaque assay; format: functional, organism-based
Mus musculus [4] = test: Cmax in CD-1 mouse assessed as NITD449 level at 24.2 mg/kg, po by LC-MS-MS analysis; format: ADME, organism-based; set-up: dose 24.2 mg/kg, route oral; conditions: in vivo
Outline: (§2)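 Female CD-1 mice given the prodrug orally, formulated in 10% ethanol, 30% PEG 400, 60% D5W. Blood from three animals at 0.08, 0.25, 0.5, 1, 2, 4, 8, 16, 24 h; heparinized plasma extracted with acetonitrile-methanol-acetic acid. Parent nucleoside was quantified by LC-MS-MS (MRM, LLOQ 9.2 ng/ml) and noncompartmental analysis was run. F = dose-corrected AUC p.o./AUC i.v., with i.v. parent at 5 mg/kg.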

Mus musculus [5] = test: Tmax in CD-1 mouse assessed as NITD449 level at 24.2 mg/kg, po by LC-MS-MS analysis; format: ADME, organism-based; set-up: dose 24.2 mg/kg, route oral; conditions: in vivo; outline: as §2
Mus musculus [6] = test: AUC (0 to infinity) in CD-1 mouse assessed as NITD449 level at 24.2 mg/kg, po by LC-MS-MS analysis; format: ADME, organism-based, Plasma; set-up: dose 24.2 mg/kg, route oral, time infinity; conditions: in vivo; outline: as §2
Mus musculus [7] = test: Oral bioavailability in CD-1 mouse assessed as NITD449 level at 24.2 mg/kg by LC-MS-MS analysis; format: ADME, organism-based; conditions: in vivo; outline: as §2
Rattus norvegicus [8] = test: Cmax in Wistar rat assessed as NITD449 level at 26.5 mg/kg, po by LC-MS-MS analysis; format: ADME, organism-based; set-up: dose 26.5 mg/kg, route oral; conditions: in vivo
Outline: (§3)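 Female Wistar rats, fasted overnight until 4 h postdose, given the prodrug orally in 10% ethanol, 30% PEG 400, 60% D5W. Serial blood from groups of three at 0.17–48 h. Parent nucleoside in plasma was measured by LC-MS-MS (LLOQ 9.2 ng/ml) with noncompartmental analysis. F was corrected for dose against parent i.v. at 5.9 mg/kg.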

Rattus norvegicus [9] = test: Tmax in Wistar rat assessed as NITD449 level at 26.5 mg/kg, po by LC-MS-MS analysis; format: ADME, organism-based; set-up: dose 26.5 mg/kg, route oral; conditions: in vivo; outline: as §3
Rattus norvegicus [10] = test: AUC (0 to infinity) in Wistar rat assessed as NITD449 level at 26.5 mg/kg, po by LC-MS-MS analysis; format: ADME, organism-based, Plasma; set-up: time infinity, dose 26.5 mg/kg, route oral; conditions: in vivo; outline: as §3
Rattus norvegicus [11] = test: Oral bioavailability in Wistar rat assessed as NITD449 level at 26.5 mg/kg by LC-MS-MS analysis; format: ADME, organism-based; conditions: in vivo; outline: as §3
Rattus norvegicus [12] = test: Cmax in Wistar rat assessed as NITD449 level at 84.1 mg/kg, po by LC-MS-MS analysis; format: ADME, organism-based; set-up: dose 84.1 mg/kg, route oral; conditions: in vivo
Outline: (§4)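 Fasted female Wistar rats were dosed orally with the prodrug in 20% solutol HS15, 30% PEG 300, 50% 100 mM citrate pH 3. Groups of three were serially bled 0.17–48 h. Plasma parent levels came from LC-MS-MS (MRM, LLOQ 9.2 ng/ml) and noncompartmental modeling. F used dose-corrected AUC versus parent i.v. at 5.9 mg/kg.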

Rattus norvegicus [13] = test: Tmax in Wistar rat assessed as NITD449 level at 84.1 mg/kg, po by LC-MS-MS analysis; format: ADME, organism-based; set-up: dose 84.1 mg/kg, route oral; conditions: in vivo; outline: as §4
Rattus norvegicus [14] = test: AUC (0 to infinity) in Wistar rat assessed as NITD449 level at 84.1 mg/kg, po by LC-MS-MS analysis; format: ADME, organism-based, Plasma; set-up: time infinity, dose 84.1 mg/kg, route oral; conditions: in vivo; outline: as §4
Rattus norvegicus [15] = test: Oral bioavailability in Wistar rat assessed as NITD449 level at 84.1 mg/kg by LC-MS-MS analysis; format: ADME, organism-based; conditions: in vivo; outline: as §4
dengue virus type 2 [16] = test: Antiviral activity against Dengue virus 2 NGC infected in african green monkey Vero cells after 48 hrs by plaque assay; format: functional, organism-based
Outline: (§5)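 Titer reduction: Vero cells (4 × 10^5/well) infected 24 h after seeding at MOI 0.1 and treated immediately with compound. Culture medium was collected 48 h postinfection and titered by plaque assay; n = 3, mean ± SD.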

Yellow fever virus [17] = test: Antiviral activity against Yellow fever virus 17D infected in african green monkey Vero cells after 48 hrs by plaque assay; format: functional, cell-based
dengue virus type 2 [18] = test: Antiviral activity against Dengue virus 2 NGC infected in african green monkey Vero cells at 12.5 uM after 48 hrs by plaque assay; format: functional; outline: as §5
Yellow fever virus [19] = test: Antiviral activity against Yellow fever virus 17D infected in african green monkey Vero cells at 12.5 uM after 48 hrs by plaque assay; format: functional
West Nile virus = test: Antiviral activity against West Nile virus infected in african green monkey Vero cells assessed as inhibition of RNA replication after 24 hrs by luciferase assay; format: functional, organism-based
Outline: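 Vero cells infected at MOI about 0.1 with WNV replicon-packaged virus-like particles carrying luciferase, then treated with compound. Luciferase was read 24 h postinfection, relative to mock-treated cells set at 100%; n = 3.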

Hepatitis C virus = test: Antiviral activity against HCV subtype 1b infected in human Huh-7 cells after 48 hrs by luciferase assay; format: functional, organism-based; conditions: Hepacivirus hominis, genotype 1b
Outline: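 Huh-7 cells bearing a luciferase-reporting HCV genotype 1b replicon were incubated with compound. Luciferase was read at 48 h posttreatment and efficacy estimated from signal reduction; n = 3.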

Chikungunya virus = test: Antiviral activity against Chikungunya virus infected in african green monkey Vero cells after 22 hrs by plaque assay; format: functional, cell-based
dengue virus type 2 [20] = test: Antiviral activity against Dengue virus-2 NGC infected in hamsters BHK21 cells assessed as inhibition of viral RNA synthesis at 1 uM after 2 to 4 hrs of infection by luciferase assay; format: functional, organism-based; conditions: BHK-21
dengue virus type 2 [21] = test: Antiviral activity against Dengue virus-2 NGC infected in hamsters BHK21 cells assessed as inhibition of viral RNA synthesis at 3 uM after 2 to 4 hrs of infection by luciferase assay; format: functional, organism-based; conditions: BHK-21
dengue virus type 2 [22] = test: Antiviral activity against Dengue virus-2 NGC infected in hamsters BHK21 cells assessed as inhibition of viral RNA synthesis at 1 uM after 24 to 40 hrs of infection by luciferase assay; format: functional, organism-based; conditions: BHK-21
Outline: (§6)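 DENV-2 luciferase replicon (structural genes deleted) RNA was electroporated into BHK-21 cells, then cells were immediately incubated with compound. Luciferase was read at time points. Signals at 2–4 h p.t. reflect input translation and at 24–40 h p.t. reflect RNA synthesis; n = 3, mean ± SD.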

dengue virus type 2 [23] = test: Antiviral activity against Dengue virus-2 NGC infected in hamsters BHK21 cells assessed as inhibition of viral RNA synthesis at 3 uM after 24 to 40 hrs of infection by luciferase assay; format: functional, organism-based; conditions: BHK-21; outline: as §6
dengue virus type 2 [24] = test: Antiviral activity against Dengue virus 2 NGC infected in human A549 cells after 2 days by CFI assay in presence of 40 mg/ml human serum albumin; format: functional, organism-based; conditions: A549, 48 h
Outline: (§7)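 Modified CFI: A549 cells infected with DENV-2 New Guinea C (MOI 0.3) for 1 h without compound. Inoculum then replaced with medium containing compound dilutions plus the stated HSA and/or AGP. On day 2, cells methanol-fixed and intracellular E protein detected by ELISA (4G2 primary, HRP anti-mouse secondary); EC50 derived.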

dengue virus type 2 [25] = test: Antiviral activity against Dengue virus 2 NGC infected in human A549 cells after 2 days by CFI assay in presence of 2 mg/ml alpha-1-acid glycoprotein; format: functional, organism-based; conditions: A549, 48 h; outline: as §7
dengue virus type 2 [26] = test: Antiviral activity against Dengue virus 2 NGC infected in human A549 cells after 2 days by CFI assay in presence of 40 mg/ml human serum albumin and 2 mg/ml alpha-1-acid glycoprotein; format: functional, organism-based; conditions: A549, 48 h; outline: as §7
dengue virus type 2 [27] = test: Antiviral activity against Dengue virus 2 TSV01 infected in AG129 mouse assessed as reduced viremia by 3 mg/kg, po BID for 3 days measured on day 4 by plaque assay; format: functional
Outline: (§8)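 AG129 mice (lacking IFN-α/β and IFN-γ receptors) were inoculated i.p. with 2 × 10^6 PFU DENV-2 in 0.4 ml. Immediately afterwards, 0.2 ml compound in ethanol-PEG-D5W (10:30:60) was given by oral gavage twice daily for 3 days. Day-4 blood viremia was measured by plaque assay; 6 or 8 mice per group.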

dengue virus type 2 [28] = test: Antiviral activity against Dengue virus 2 TSV01 infected in AG129 mouse assessed as reduced viremia by 10 mg/kg, po BID for 3 days measured on day 4 by plaque assay; format: functional; outline: as §8
dengue virus type 2 [29] = test: Antiviral activity against Dengue virus 2 TSV01 infected in AG129 mouse assessed as reduced viremia by 25 mg/kg, po BID for 3 days measured on day 4 by plaque assay; format: functional; outline: as §8
Rattus norvegicus [30] = test: Toxicity in Wistar rat at 10 mg/kg/day, po for 2 weeks; format: organism-based; set-up: route oral; conditions: in vivo, 336 h
Outline: (§9)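 Male Wistar rats, 10 weeks old, dosed orally daily for 2 weeks; five per dose group. Clinical signs, body weight and mortality were monitored.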

Rattus norvegicus [31] = test: Toxicity in Wistar rat at 30 mg/kg/day, po for 2 weeks; format: organism-based; set-up: route oral; conditions: in vivo, 336 h; outline: as §9
Rattus norvegicus [32] = test: Toxicity in Wistar rat at 75 mg/kg/day, po for 2 weeks; format: organism-based; set-up: route oral; conditions: in vivo, 336 h; outline: as §9

`C#C[C@@]1(O)[C@H](OC(=O)C(C)C)[C@@H](COC(=O)C(C)C)O[C@H]1n1cc(C(N)=O)c2c(N)ncnc21` showed an EC50 (dengue virus type 2 [1]) of 690 nM, an EC50 (dengue virus type 1) of 540 nM and an EC50 (dengue virus type 2 [2]) of 570 nM. The EC50 (dengue virus type 3) was 540 nM, the EC50 (dengue virus type 4) was 710 nM and the EC50 (dengue virus type 2 [3]) was 100 nM. The Cmax (Mus musculus [4]) was 6.01 µM, the Tmax (Mus musculus [5]) was 4.8 min and the AUC (Mus musculus [6]) was 12.6 µM·h. It also gave an F (Mus musculus [7]) of 32%, a Cmax (Rattus norvegicus [8]) of 3.65 µM and a Tmax (Rattus norvegicus [9]) of 30 min. The AUC (Rattus norvegicus [10]) was 13.7 µM·h, the F (Rattus norvegicus [11]) was 13% and the Cmax (Rattus norvegicus [12]) was 14.2 µM. For the same compound, the Tmax (Rattus norvegicus [13]) was 30 min, the AUC (Rattus norvegicus [14]) was 33.5 µM·h and the F (Rattus norvegicus [15]) was 10%. For the same compound, the Activity (dengue virus type 2 [16]) was “Active”, the Activity (Yellow fever virus [17]) was “Active” and the “fold change (FC)” value (dengue virus type 2 [18]) was 1000. For the same compound, the “fold change (FC)” value (Yellow fever virus [19]) was 100, the Activity (West Nile virus) was “Active” and the Activity (Hepatitis C virus) was “Active”. The Activity (Chikungunya virus) was “Active”, the Activity (dengue virus type 2 [20]) was “Active” and the Activity (dengue virus type 2 [21]) was “Active”. The Activity (dengue virus type 2 [22]) was “Active”, the Activity (dengue virus type 2 [23]) was “Active” and the EC50 (dengue virus type 2 [24]) was 790 nM. For the same compound, the EC50 (dengue virus type 2 [25]) was 760 nM, the EC50 (dengue virus type 2 [26]) was 850 nM and the “fold change (FC)” value (dengue virus type 2 [27]) was 2.7. For the same compound, the “fold change (FC)” value (dengue virus type 2 [28]) was 4.4, the “fold change (FC)” value (dengue virus type 2 [29]) was 30 and the Activity (Rattus norvegicus [30]) was “Non-toxic”. The Activity (Rattus norvegicus [31]) was “Toxic” and the Activity (Rattus norvegicus [32]) was “Toxic”.

Reference: ChEMBL document CHEMBL1629704, “Inhibition of dengue virus by an ester prodrug of an adenosine analog” (Antimicrob Agents Chemother, 2010)
